≈ marks a conversion by molar mass, not a printed value.
Key:
L1210 = test: Inhibitory concentration of compound against proliferation of murine lukemia cells L1210 was determined; type: functional, cell-based; conditions: Mus musculus
Outline: (§1)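 (5–7.5) × 10^4 cells per well were incubated with test compound at 37 °C in a humidified CO2 atmosphere. L1210 murine leukemia cells grew for 48 h, and CEM and Molt4/clone 8 human lymphocytes grew for 72 h. Cells were then counted with a Coulter counter. IC50 is the concentration inhibiting proliferation by 50%.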

Mus musculus [1] = organism: Mus musculus; test: Minimal inhibitory concentration required to cause a microscopic detectable alteration of C3H/3T3 embryo murine fibroblast cell morphology; type: functional
Outline: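 Uninfected C3H/3T3 murine embryo fibroblast cultures were exposed to test compound and checked microscopically for changes in cell morphology. The MIC is the concentration causing a microscopically detectable alteration of morphology.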

[2] = test system: Human immunodeficiency virus 2; test: Concentration required to protect human T-lymphocytic cells against the cytopathogenicity of HIV-2; type: functional, organism-based; conditions: Human immunodeficiency virus 2
MOLT-4 = test: Inhibitory concentration of compound against proliferation of human T-lymphocytic cells MOLT-4/C8 was determined; type: functional, cell-based; outline: as §1
CCRF-CEM = test: Inhibitory concentration against proliferation of human T-lymphocytic (CEM) cells; type: functional, cell-based; conditions: Homo sapiens, CCRF-CEM; outline: as §1
Mus musculus [3] = organism: Mus musculus; test: Effective concentration of compound required to protect C3H/3T3 embryo murine fibroblasts against the MSV induced transformation; type: functional, organism-based; conditions: Mus musculus, C3H/3T3
Outline: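 Monolayer murine embryo fibroblast C3H/3T3 cultures were infected with Moloney murine sarcoma virus at 75 focus-forming units and cultured with test compound. Transformation was examined microscopically on day 6 postinfection. EC50 is the concentration protecting cells against MSV-induced transformation by 50%.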

[4] = test system: Human immunodeficiency virus 1; test: Effective concentration of compound required to protect human T-lymphocytic cells against the cytopathogenicity of HIV-1; type: functional, organism-based; conditions: Human immunodeficiency virus 1

Row | SMILES | IC50 (L1210) [µM] | MIC (Mus musculus [1]) [µM] | EC50 [2] [µM] | IC50 (MOLT-4) [µM] | IC50 (CCRF-CEM) [µM] | EC50 (Mus musculus [3]) [µM] | EC50 [4] [µM]
1 | O=CC(=O)c1[nH]c2ccccc2c1NC1C(=O)NC2Cc3ccc(c(Cl)c3)Oc3cc4cc(c3O)Oc3ccc(cc3Cl)C(O)C3NC(=O)C(NC(=O)C4NC(=O)C(NC2=O)c2cc(O)cc(c2)Oc2cc1ccc2O)c1ccc(O)c(c1)-c1c(O)cc(O)cc1[C@H](C(=O)O)NC3=O (some centres undefined) | 192 | > 100 | 15 | 108 | 108 | 4.4 | 10
2 | CNC(=O)[C@H]1NC(=O)[C@H]2NC(=O)[C@H](NC(=O)[C@@H]3NC(=O)[C@H](CC(N)=O)NC(=O)[C@H](NC(=O)[C@@H](CC(C)C)NC)[C@H](O)c4ccc(c(Cl)c4)Oc4cc3cc(c4O[C@@H]3O[C@H](CO)[C@@H](O)[C@H](O)[C@H]3O[C@H]3C[C@](C)(N)[C@@H](O)[C@H](C)O3)Oc3ccc(cc3)[C@H]2O[C@H]2C[C@](C)(N)[C@@H](O)[C@H](C)O2)c2ccc(O)c(c2)-c2c(O)cc(O)cc21 | > 500 |  | > 250 | > 500 | > 500 |  | > 250
3 | CCCCCCCCCCNC(=O)[C@H]1NC(=O)[C@H]2NC(=O)[C@H](NC(=O)[C@@H]3NC(=O)[C@H](CC(N)=O)NC(=O)[C@H](NC(=O)[C@@H](CC(C)C)NC)[C@H](O)c4ccc(c(Cl)c4)Oc4cc3cc(c4O[C@@H]3O[C@H](CO)[C@@H](O)[C@H](O)[C@H]3O[C@H]3C[C@](C)(N)C(O)[C@H](C)O3)Oc3ccc(cc3Cl)[C@H]2O)c2ccc(O)c(c2)-c2c(O)cc(O)cc21 (some centres undefined) | 30 | 20 (≈ 31.8 µg/mL) | > 10 | > 10 | 30 | > 4 | > 10
4 | CCCCCCCCCCNC(=O)[C@H]1NC(=O)[C@H]2NC(=O)[C@H](NC(=O)[C@@H]3NC(=O)[C@H](CC(N)=O)NC(=O)[C@H](NC(=O)[C@@H](CC(C)C)NC)[C@H](O)c4ccc(c(Cl)c4)Oc4cc3cc(c4O[C@@H]3O[C@H](CO)[C@@H](O)[C@H](O)[C@H]3O[C@H]3C[C@](C)(N)[C@@H](O)[C@H](C)O3)Oc3ccc(cc3)[C@H]2O[C@H]2C[C@](C)(N)[C@@H](O)[C@H](C)O2)c2ccc(O)c(c2)-c2c(O)cc(O)cc21 | 29 |  | > 10 | 21 | 9.4 |  | > 10
5 | COC(=O)[C@@H]1NC(=O)C2NC(=O)C(NC(=O)C(N)c3cc(Oc4ccc(CC(NC(=O)OCc5ccccc5)C(=O)O)cc4Cl)c(O)c(c3)Oc3ccc(cc3Cl)C2O)c2ccc(O)c(c2)-c2c(O)cc(O)cc21 (some centres undefined) | > 500 |  | 85 | > 500 | > 500 |  | 25
6 | CCCCCCCCCCNCc1c(O)cc2c(c1O)-c1cc(ccc1O)[C@H]1NC(=O)[C@@H]3NC(=O)[C@H](CC(N)=O)NC(=O)[C@H](NC(=O)[C@@H](CC(C)C)NC)[C@H](O)c4ccc(c(Cl)c4)Oc4cc3cc(c4O[C@@H]3O[C@H](CO)[C@@H](O)[C@H](O)[C@H]3O[C@H]3C[C@](C)(N)[C@@H](O)[C@H](C)O3)Oc3ccc(cc3)[C@@H](O[C@H]3C[C@](C)(N)[C@@H](O)[C@H](C)O3)[C@H](NC1=O)C(=O)N[C@@H]2C(=O)O | 19 |  | > 20 | 27 | 24 |  | > 20
7 | CCCCCCCCCCNCc1c(O)cc2c(c1O)-c1cc(ccc1O)C1NC(=O)C3NC(=O)C4NC(=O)C(Cc5ccc(c(Cl)c5)Oc5cc3cc(c5O)Oc3ccc(cc3Cl)C(O)C(NC1=O)C(=O)N[C@H]2C(=O)NCCCN(C)C)NC(=O)C(N)c1ccc(O)c(c1)Oc1cc(O)cc4c1 (some centres undefined) | 48 |  | 6.1 | > 100 | > 100 |  | 1.4
8 | CCCCCCCCCCCCCCCCCCNCc1c(O)cc2c(c1O)-c1cc(ccc1O)C1NC(=O)C3NC(=O)C4NC(=O)C(Cc5ccc(c(Cl)c5)Oc5cc3cc(c5O)Oc3ccc(cc3Cl)C(O)C(NC1=O)C(=O)N[C@H]2C(=O)O)NC(=O)C(N)c1ccc(O)c(c1)Oc1cc(O)cc4c1 (some centres undefined) |  | 100 (≈ 148 µg/mL) | 7.8 |  | 22 | 1.7 | 4.5

Source: ChEMBL document CHEMBL1145814, “Antiretroviral activity of semisynthetic derivatives of glycopeptide antibiotics” (J Med Chem, 2003)
